Usually inhibition stands for the percentage by which the read-out fell short of the control.

Each structure is given as a SMILES string.

We go through 7 molecules from ChEMBL document CHEMBL3400023, “Synthesis and evaluation of novel amide amino-β-lactam derivatives as cholesterol absorption inhibitors” (Bioorg Med Chem, 2015).

Data set [1] can be described thus: Cytotoxicity against MDCK2 cells expressing human NPC1L1 dosed with micelles after 1 hr. Conditions: dog, mdck-ii. Further details: species or system Canis lupus familiaris. Summed up:
(§1)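 MDCKII cells (wild type or stably expressing hNPC1L1, G418-maintained) seeded at 2 × 10^5 cells/mL 24 h ahead in DMEM/10% FCS. Cells exposed for 1 h, then viability read by MTT assay.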

Data set [2] is described as follows: Cytotoxicity against MDCK2 cells dosed with micelles after 1 hr. Further details: species or system Canis lupus familiaris. As to conditions: dog, mdck-ii. In short, it runs like this:
as §1

The target of data set [3] is T1, NPC1-like intracellular cholesterol transporter 1 (Homo sapiens) (UniProt Q9UHC9).
T1 sequence (whole entry): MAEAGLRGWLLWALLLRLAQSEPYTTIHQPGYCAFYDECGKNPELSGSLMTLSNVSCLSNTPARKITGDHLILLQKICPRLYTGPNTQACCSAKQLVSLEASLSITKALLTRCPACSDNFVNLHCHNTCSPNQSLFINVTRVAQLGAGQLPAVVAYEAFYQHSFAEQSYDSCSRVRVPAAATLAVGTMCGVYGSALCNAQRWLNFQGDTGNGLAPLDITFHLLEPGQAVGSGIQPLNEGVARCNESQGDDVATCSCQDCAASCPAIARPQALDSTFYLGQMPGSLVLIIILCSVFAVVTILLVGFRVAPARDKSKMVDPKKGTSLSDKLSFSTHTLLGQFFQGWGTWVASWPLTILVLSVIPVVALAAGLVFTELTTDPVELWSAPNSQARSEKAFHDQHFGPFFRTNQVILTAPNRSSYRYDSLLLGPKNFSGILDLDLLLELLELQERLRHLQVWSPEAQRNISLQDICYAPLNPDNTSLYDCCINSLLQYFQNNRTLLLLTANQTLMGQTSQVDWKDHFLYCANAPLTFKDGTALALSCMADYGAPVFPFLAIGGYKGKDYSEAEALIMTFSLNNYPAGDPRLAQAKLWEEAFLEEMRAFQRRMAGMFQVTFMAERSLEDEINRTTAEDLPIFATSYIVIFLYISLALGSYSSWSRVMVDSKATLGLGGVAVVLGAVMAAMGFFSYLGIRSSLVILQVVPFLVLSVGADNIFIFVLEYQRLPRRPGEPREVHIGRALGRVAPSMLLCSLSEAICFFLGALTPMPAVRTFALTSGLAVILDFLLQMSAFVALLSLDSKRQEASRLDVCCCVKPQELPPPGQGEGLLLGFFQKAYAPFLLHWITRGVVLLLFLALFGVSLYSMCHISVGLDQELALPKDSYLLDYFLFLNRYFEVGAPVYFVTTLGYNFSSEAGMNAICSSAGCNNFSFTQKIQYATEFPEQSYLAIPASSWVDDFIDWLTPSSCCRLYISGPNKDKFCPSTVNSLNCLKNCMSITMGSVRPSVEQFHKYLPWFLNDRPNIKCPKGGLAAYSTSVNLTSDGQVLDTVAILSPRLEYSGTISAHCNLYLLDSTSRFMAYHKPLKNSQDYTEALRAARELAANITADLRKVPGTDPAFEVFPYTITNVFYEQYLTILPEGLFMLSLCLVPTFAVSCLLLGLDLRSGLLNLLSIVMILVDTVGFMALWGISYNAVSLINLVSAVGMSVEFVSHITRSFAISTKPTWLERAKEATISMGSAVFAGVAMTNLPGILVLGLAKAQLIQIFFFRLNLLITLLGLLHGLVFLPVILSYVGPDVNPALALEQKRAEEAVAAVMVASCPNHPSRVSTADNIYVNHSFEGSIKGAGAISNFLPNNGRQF
Briefly: Inhibition of human NPC1L1 transfected in MDCK2 cells assessed as [3H]cholesterol uptake at 60 uM after 1 hr by liquid scintillation counting analysis. It is filed as cell-based. As to conditions: MDCK-II. Summed up: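 hNPC1L1/MDCKII cells were seeded in DMEM with 5% LPDS 24 h before treatment, then PBS-washed. Cells were exposed for 1 h to micellar medium carrying [3H]cholesterol (0.18 μCi/mL) plus compound (0–200 μM). They were washed with ice-cold 0.2% fatty acid-free BSA and lysed, and lysate counted by scintillation. Counts were normalised to protein (CPM/mg) and expressed as % inhibition versus untreated cells. Duplicates, three independent experiments.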

As for `O=C(/C=C/c1ccccc1)N[C@H]1C(=O)N(c2ccc(F)cc2)[C@@H]1c1ccc(O)cc1`, the Activity result in data set [1] and in data set [2] was “Non-toxic” each time.
As to `O=C1[C@H](CC[C@H](O)c2ccc(F)cc2)[C@@H](c2ccc(O)cc2)N1c1ccc(F)cc1` [EZETIMIBE], the Activity result in data set [1] and in data set [2] was “Non-toxic” throughout. Further, the inhibition in data set [3] worked out at 40%.
Take `O=C(/C=C/c1ccc(F)cc1)N[C@H]1C(=O)N(c2ccc(F)cc2)[C@@H]1c1ccc(O)cc1`: the Activity entry in data set [1] and in data set [2] was “Non-toxic” in each case.
As to `O=C(N[C@H]1C(=O)N(c2ccc(F)cc2)[C@@H]1c1ccc(O)cc1)c1ccccc1`, the Activity result in data set [1] and in data set [2] was “Non-toxic” throughout. For the same molecule, in data set [3], the inhibition is 60%.
As to `O=C(Cc1ccccc1)N[C@H]1C(=O)N(c2ccc(F)cc2)[C@@H]1c1ccc(O)cc1`, the Activity entry in data set [1] and in data set [2] was “Non-toxic” each time.
For the molecule `O=C(Cc1ccc(F)cc1)N[C@H]1C(=O)N(c2ccc(F)cc2)[C@@H]1c1ccc(O)cc1`, the Activity result in data set [1] and in data set [2] was “Non-toxic” in each case.
Regarding `O=C(N[C@H]1C(=O)N(c2ccc(F)cc2)[C@@H]1c1ccc(O)cc1)c1ccc(F)cc1`, the Activity entry in data set [1] and in data set [2] was “Non-toxic” throughout. Moreover, the inhibition in data set [3] is 60%.
